The labels stand for the following.
B1: tRNA (parent)
chain: CUCUCGGUAGCCAAGUUGGUUUAAGGCGCAAGACUUUAAUUUAUCACUACGAAAUCUUGAGAUCGGGCGUUCGACUCGCCCCCGGGAGAUUUUUUCCUCGAGCAA

This sample holds only a part of the variants without activity.

This data set covers variants of B1. Kind of data set: nonsense suppression (GFP-seq) (ratio to wild type); higher = more function; SUP4oc tRNA, yeast GFP reporter sort-seq. The gist of the method: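 Each variant's nonsense suppression (GFPSEQ) is a cell-share-weighted bin median GFP/RFP relative to the unmutated parent tRNA. Yeast with genome-integrated tRNA variants from a ~3% random-mutation library, a galactose-driven GFP ochre reporter and RFP were grown in raffinose/galactose medium with 80 mg/L adenine, then sorted into GFP/RFP bins for Illumina sequencing. Variants needed ≥100 reads and ≥30 cells.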
As to U16G G25C U55G, the nonsense suppression is at most 0.026.
U20A A24U: the nonsense suppression is 0.0696.
The figure for U20A A24C is 0.192; for U17C G28A G61C it is 0.716.
For U17C A30G A31G, the nonsense suppression turned out to be 0.0827.
The figure for U17C A62C is 0.734; for U20A U71A it is at most 0.026.
As for G19U U55G, the nonsense suppression is at most 0.026.
For G18A G25U C27U G67C, the nonsense suppression was at most 0.026.
As for U20C U57C U58G G61C, the figure is at most 0.026.
The figure for U20A A74U is 0.0745.
The figure for U16G U57A C64U G66U G69A is at most 0.026; for G19U A23U C34A U63G it is at most 0.026; for G18C A89G it is at most 0.026.
Take U17C U55C: the nonsense suppression was determined as 0.444.
U17A C29U: the nonsense suppression was 1.15.
On to U20A A31G, for which the nonsense suppression was found to be 0.461.
The figure for G19U A24G A87G is at most 0.026; for U17G G28C it is 0.209.
For U17G G28A, the nonsense suppression was found to be 1.12.
Turning to G18C G88A, the nonsense suppression turned out to be 0.135.
As for U17A G28A G85A, the figure is 1.02; as for U17C G61C, 0.769; as for U17C G61A, 0.235.
With G18C A24C A33U, the nonsense suppression was at most 0.026.
As for U17C U76C, the figure is 1.09; as for U20C G85A, 0.861; as for U21A A31G, 1.16.
Consider U20A U55C C82G, for which the nonsense suppression was at most 0.026.
In the case of G18U A30U G78U, the nonsense suppression was at most 0.026.
The figure for U20A G85U is 0.0676; for U17A A54G G85U it is at most 0.026.
As for U17G A54U, the figure is 1.16.
In the case of U17G A54C, the nonsense suppression turned out to be 0.64.
The figure for G19C U71C is at most 0.026.
U17A A60C: the nonsense suppression was 0.19.
Take G19A C34A G59A G73U C82U: the nonsense suppression is at most 0.026.
Consider G18A U55A U58A, for which the nonsense suppression is at most 0.026.
With G18U A33U C82U A89C, the nonsense suppression is at most 0.026.
As for U16G C29U, the figure is 1.11; as for U16G U17C C72A, 0.27.
As to U17C U20G, the nonsense suppression worked out at 1.25.
As for U20G A23U G88U, the figure is at most 0.026; as for U16G G28U U35G G59A G85A, at most 0.026; as for G18U G25A G78U, at most 0.026.
The figure for G19C C27G A30U U55C is at most 0.026.
For the variant U17C C72G, the nonsense suppression was at most 0.026.
As for U17A A31G C72G U76A G78U, the figure is at most 0.026.
As to U20A U76C, the nonsense suppression was found to be 0.719.
As to G18C G61A, the nonsense suppression is at most 0.026.
As for G18C A54C G84U, the nonsense suppression is at most 0.026.
The figure for U17C A33G is 0.0608.
The figure for G19C A23C C56G G85U is at most 0.026; for G19U G28A it is 0.0287.
On to G19A U63G, for which the nonsense suppression was 0.143.
The figure for U17A U21A is 0.966; for U20A U63G it is 0.106.
As for U20A U63C, the figure is 0.191; as for U20A U63A, 0.187; as for G18A G73A, at most 0.026.
As for U17C C29G, the figure is at most 0.026.
For U17G A54G U55G, the nonsense suppression was at most 0.026.
The figure for U17G C79U is 0.764; for U17A A30G it is 0.369; for G18C G19A G66A it is at most 0.026.
As to U21A A30G, the nonsense suppression stood at 0.42.
As for U16C U63C C79U, the figure is 0.0784.
Regarding U17C C29A G65A C72U C77U, the nonsense suppression was at most 0.026.
As for U16G A31G, the figure is 1.15; as for U20C G78U, 0.0456.
Take U16G C56A U58G A60C: the nonsense suppression was at most 0.026.
For the variant U20C C77U, the nonsense suppression was 0.0349.
On to U17C G28C C75G, for which the nonsense suppression was 1.02.
Turning to U17G A31G, the nonsense suppression is 1.15.
Take U17C A60G: the nonsense suppression was found to be 0.411.
Turning to U17C A60C, the nonsense suppression turned out to be 0.196.
As for U20C C29U, the figure is 0.0276; as for U20C C27G, at most 0.026.
As for U16G C82G, the figure is at most 0.026; as for U16G G67A, 0.178; as for U17C G19A C27G, at most 0.026.
The figure for U20A U35G A60C G69A C82A is at most 0.026.
For G18U U55C, the nonsense suppression is 0.0402.
As for G19U G26C U57C, the figure is at most 0.026; as for U17C A30G, 0.326.
U17C A30U: the nonsense suppression was 0.16.
Consider G18A U20G, for which the nonsense suppression came to 0.905.
As for U16G G85C, the figure is 0.0285; as for U16G G85U, 1.06.
As for U20G C82U, the figure is 0.838; as for U17G U22G, 1.04; as for U17A U55C, 0.176.
As for U20C A89U, the figure is 0.0684; as for U17C G28C A54U, 0.219.
Take U21A A54C G61A: the nonsense suppression is 0.215.
G18C C29U G85A G88A: the nonsense suppression was at most 0.026.
As for U20A G78A, the figure is 0.0977.
U17C G28A: the nonsense suppression amounted to 1.09.
Take U17A A33C U76C C79A C80U: the nonsense suppression is at most 0.026.
The figure for U21A A24U is 0.184; for U21A A24C it is 0.753.
The figure for U17G G19U is 1.05; for U17G G19A it is 0.204; for G19U A24G G78C A89C it is at most 0.026.
Turning to U17G A30G, the nonsense suppression amounted to 0.397.
Regarding U17G A30U, the nonsense suppression is 0.0613.
For the variant U17C A54U, the nonsense suppression was determined as 0.788.
Turning to U16G A23G, the nonsense suppression turned out to be 0.129.
As for U17G A54U G61C, the figure is 0.162.
Take G19U G28A C56G: the nonsense suppression was at most 0.026.
Turning to U20C G86C, the nonsense suppression was at most 0.026.
For the variant U20C G86A, the nonsense suppression was at most 0.026.
As for U17G C68A G69U, the figure is at most 0.026; as for U17G U21G G61U, 0.0263.
In the case of U20C A30U, the nonsense suppression is 0.0386.
As for U20C A30G, the figure is 0.129; as for U17A G32C U71G, 0.0947.
The figure for G19A A33U U71A is at most 0.026; for U17A G61C it is 0.665.
Turning to U17A G61A, the nonsense suppression was 0.83.
The figure for U20C C75U is 0.843; for U16G A54U it is 1.18; for G19A A54G G67A it is at most 0.026.
On to U17C G88U, for which the nonsense suppression was at most 0.026.
With U17G C64A, the nonsense suppression worked out at 0.0364.
As for U17G U21C, the figure is 1.05; as for U17G U21A, 1.16.
In the case of U17G U21G, the nonsense suppression stood at 0.717.
The figure for U20A G61C is 0.0711; for U20A G61U it is 0.217.
The figure for G19C A30U is at most 0.026.
Turning to U16G C27G, the nonsense suppression is at most 0.026.
As for U16G A60G, the figure is 0.39; as for U16G C79U, 0.852.
As for U17G C75U A87G, the nonsense suppression came out at 0.77.
For the variant U17G C83A, the nonsense suppression was at most 0.026.
On to G19C U21C G66C G84A G86A, for which the nonsense suppression is at most 0.026.
For the variant U20C G59A, the nonsense suppression came to 0.0894.
As to U20C C83G G86A, the nonsense suppression is at most 0.026.
As for U20G C81G, the figure is at most 0.026.
The figure for U20G G25A G78A is at most 0.026; for G19U A54U C72G it is at most 0.026.
For the variant G19U G25A A31G U35G C64G, the nonsense suppression was at most 0.026.
As for U20G G32C A62U, the figure is at most 0.026.
As for U20A A87G, the figure is 0.226; as for U20A U22C, 1.11; as for U17G A23C, at most 0.026.
In the case of U20G A30U, the nonsense suppression was found to be 0.444.
With U20G G61C, the nonsense suppression was determined as 0.615.
U20G G61A: the nonsense suppression was 0.635.
In the case of U20G G61U, the nonsense suppression amounted to 0.874.
As for U20C C79U G84U, the figure is at most 0.026; as for U17G G66U G69A, at most 0.026; as for U17C U22A, 0.758.
As for G18U C83A, the figure is at most 0.026; as for U16G U17A G19A C27A, at most 0.026; as for U20C G61A, 0.212.
As for G19C G67C, the figure is at most 0.026.
With U17A U63A U76C, the nonsense suppression was 0.155.
With U17A, the nonsense suppression came out at 0.937.
The figure for U17C is 1.05.
For the variant U17G, the nonsense suppression was determined as 0.999.
G19A A31G: the nonsense suppression turned out to be 0.0307.
The figure for U17A G78A is 0.449; for U17A G78U it is 0.186.
The figure for G19U C29A G59A is at most 0.026; for U16G U22A it is 0.872.

The values are drawn from the RNAGym collection of RNA variant scans (doi:10.1101/gad.245936.114).
